According to ChEMBL document CHEMBL5058577, “EUbOPEN Chemogenomics Library 2 (Multiplex)” (2022):

Test system: U2OS
Assay: Multiplex assay against U2OS
Format: toxicity, cell-based
Details: human
Method in brief: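 Live cells were stained at seeding with Hoechst33342, BioTracker Green Microtubule Cytoskeleton Dye, MitoTracker Red and Annexin V Alexa Fluor 680, then imaged on a CQ1 microscope at 37°C and 5% CO2 after compound addition. CellPathfinder machine-learning gating split cells into Hoechst high-intensity objects or normal cells. Normal cells were split into healthy, pyknosed or fragmented nuclei, and pyknosed cells into mitotic or apoptotic. Tubulin, mitochondrial-mass and membrane-permeability phenotypes are per cents of healthy-nucleus cells.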

[1] = 12 h, 1 µM, compound concentration 1 uM, replicate 1
[2] = 12 h, 1 µM, compound concentration 1 uM, replicate 2
[3] = 12 h, 10 µM, compound concentration 10 uM, replicate 1
[4] = 12 h, 10 µM, compound concentration 10 uM, replicate 2
[5] = 24 h, 1 µM, compound concentration 1 uM, replicate 1
[6] = 24 h, 1 µM, compound concentration 1 uM, replicate 2
[7] = 24 h, 10 µM, compound concentration 10 uM, replicate 1
[8] = 24 h, 10 µM, compound concentration 10 uM, replicate 2
[9] = 48 h, 1 µM, compound concentration 1 uM, replicate 1
[10] = 48 h, 1 µM, compound concentration 1 uM, replicate 2
[11] = 48 h, 10 µM, compound concentration 10 uM, replicate 1
[12] = 48 h, 10 µM, compound concentration 10 uM, replicate 2

O=S(=O)(c1ccccc1)c1cnc2c(N3CCNCC3)cccc2c1 [INTEPIRDINE]
Population Apoptotic (%) [1]: 76%
Population Fragmented Nuclei (%) [1]: 23%
Population Healthy Nuclei (%) [1]: 68%
Population Hoechst High Intensity Objects (%) [1]: 1%
Population Membrane Permeable-Phenotype (%) [1]: 6%
Population Mitochondria Different-Phenotype (%) [1]: 3%
Population Mitotic Cells (%) [1]: 23%
Population Normal (%) [1]: 98%
Population Pyknosed Nuclei (%) [1]: 7%
Population Tubulin-Different-Phenotype (%) [1]: 4%
Total Cell Count [1]: 267
Population Apoptotic (%) [2]: 70%
Population Fragmented Nuclei (%) [2]: 17%
Population Healthy Nuclei (%) [2]: 71%
Population Hoechst High Intensity Objects (%) [2]: 0%
Population Membrane Permeable-Phenotype (%) [2]: 7%
Population Mitochondria Different-Phenotype (%) [2]: 6%
Population Mitotic Cells (%) [2]: 30%
Population Normal (%) [2]: 100%
Population Pyknosed Nuclei (%) [2]: 11%
Population Tubulin-Different-Phenotype (%) [2]: 7%
Total Cell Count [2]: 88
Population Apoptotic (%) [3]: 58%
Population Fragmented Nuclei (%) [3]: 25%
Population Healthy Nuclei (%) [3]: 61%
Population Hoechst High Intensity Objects (%) [3]: 3%
Population Membrane Permeable-Phenotype (%) [3]: 23%
Population Mitochondria Different-Phenotype (%) [3]: 11%
Population Mitotic Cells (%) [3]: 41%
Population Normal (%) [3]: 96%
Population Pyknosed Nuclei (%) [3]: 12%
Population Tubulin-Different-Phenotype (%) [3]: 14%
Total Cell Count [3]: 204
Population Apoptotic (%) [4]: 85%
Population Fragmented Nuclei (%) [4]: 10%
Population Healthy Nuclei (%) [4]: 79%
Population Hoechst High Intensity Objects (%) [4]: 2%
Population Membrane Permeable-Phenotype (%) [4]: 12%
Population Mitochondria Different-Phenotype (%) [4]: 13%
Population Mitotic Cells (%) [4]: 14%
Population Normal (%) [4]: 97%
Population Pyknosed Nuclei (%) [4]: 10%
Population Tubulin-Different-Phenotype (%) [4]: 10%
Total Cell Count [4]: 139
Population Apoptotic (%) [5]: 80%
Population Fragmented Nuclei (%) [5]: 22%
Population Healthy Nuclei (%) [5]: 67%
Population Hoechst High Intensity Objects (%) [5]: 2%
Population Membrane Permeable-Phenotype (%) [5]: 7%
Population Mitochondria Different-Phenotype (%) [5]: 2%
Population Mitotic Cells (%) [5]: 19%
Population Normal (%) [5]: 97%
Population Pyknosed Nuclei (%) [5]: 9%
Population Tubulin-Different-Phenotype (%) [5]: 4%
Total Cell Count [5]: 319
Population Apoptotic (%) [6]: 69%
Population Fragmented Nuclei (%) [6]: 14%
Population Healthy Nuclei (%) [6]: 73%
Population Hoechst High Intensity Objects (%) [6]: 0%
Population Membrane Permeable-Phenotype (%) [6]: 3%
Population Mitochondria Different-Phenotype (%) [6]: 3%
Population Mitotic Cells (%) [6]: 30%
Population Normal (%) [6]: 99%
Population Pyknosed Nuclei (%) [6]: 12%
Population Tubulin-Different-Phenotype (%) [6]: 1%
Total Cell Count [6]: 108
Population Apoptotic (%) [7]: 72%
Population Fragmented Nuclei (%) [7]: 23%
Population Healthy Nuclei (%) [7]: 60%
Population Hoechst High Intensity Objects (%) [7]: 3%
Population Membrane Permeable-Phenotype (%) [7]: 17%
Population Mitochondria Different-Phenotype (%) [7]: 14%
Population Mitotic Cells (%) [7]: 27%
Population Normal (%) [7]: 96%
Population Pyknosed Nuclei (%) [7]: 16%
Population Tubulin-Different-Phenotype (%) [7]: 10%
Total Cell Count [7]: 233
Population Apoptotic (%) [8]: 77%
Population Fragmented Nuclei (%) [8]: 10%
Population Healthy Nuclei (%) [8]: 77%
Population Hoechst High Intensity Objects (%) [8]: 0%
Population Membrane Permeable-Phenotype (%) [8]: 10%
Population Mitochondria Different-Phenotype (%) [8]: 17%
Population Mitotic Cells (%) [8]: 22%
Population Normal (%) [8]: 99%
Population Pyknosed Nuclei (%) [8]: 11%
Population Tubulin-Different-Phenotype (%) [8]: 6%
Total Cell Count [8]: 156
Population Apoptotic (%) [9]: 89%
Population Fragmented Nuclei (%) [9]: 15%
Population Healthy Nuclei (%) [9]: 70%
Population Hoechst High Intensity Objects (%) [9]: 3%
Population Membrane Permeable-Phenotype (%) [9]: 6%
Population Mitochondria Different-Phenotype (%) [9]: 4%
Population Mitotic Cells (%) [9]: 10%
Population Normal (%) [9]: 96%
Population Pyknosed Nuclei (%) [9]: 14%
Population Tubulin-Different-Phenotype (%) [9]: 4%
Total Cell Count [9]: 416
Population Apoptotic (%) [10]: 76%
Population Fragmented Nuclei (%) [10]: 13%
Population Healthy Nuclei (%) [10]: 68%
Population Membrane Permeable-Phenotype (%) [10]: 3%
Population Mitochondria Different-Phenotype (%) [10]: 2%
Population Mitotic Cells (%) [10]: 23%
Population Pyknosed Nuclei (%) [10]: 18%
Population Tubulin-Different-Phenotype (%) [10]: 2%
Total Cell Count [10]: 148
Population Apoptotic (%) [11]: 78%
Population Fragmented Nuclei (%) [11]: 22%
Population Healthy Nuclei (%) [11]: 59%
Population Hoechst High Intensity Objects (%) [11]: 4%
Population Membrane Permeable-Phenotype (%) [11]: 15%
Population Mitochondria Different-Phenotype (%) [11]: 7%
Population Mitotic Cells (%) [11]: 22%
Population Normal (%) [11]: 95%
Population Pyknosed Nuclei (%) [11]: 17%
Population Tubulin-Different-Phenotype (%) [11]: 6%
Total Cell Count [11]: 302
Population Apoptotic (%) [12]: 95%
Population Fragmented Nuclei (%) [12]: 13%
Population Healthy Nuclei (%) [12]: 75%
Population Hoechst High Intensity Objects (%) [12]: 2%
Population Membrane Permeable-Phenotype (%) [12]: 10%
Population Mitochondria Different-Phenotype (%) [12]: 12%
Population Mitotic Cells (%) [12]: 4%
Population Normal (%) [12]: 97%
Population Pyknosed Nuclei (%) [12]: 11%
Population Tubulin-Different-Phenotype (%) [12]: 4%
Total Cell Count [12]: 201
